The source made the active and inactive calls. The rule behind the calls is not given here.

The first series concerns Homo sapiens [UNDEFINED MUTATION]. Briefly: Antagonist activity at androgen receptor V7 mutant in human CW22Rv1 cells assessed as cell growth inhibition after 144 hrs by SRB assay. It counts as cell-based.
Conditions: not given
In short, it runs like this:
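SRB assay on CW22Rv1 cells grown in RPMI 1640 with 10% FBS and 1% glutamine. Cells plated at 1700/well and exposed 24 h after seeding for 144 h to 0.02–20 μM. OD read at 490 nm. GI50 is the concentration giving 50% growth inhibition by the Monks formula relative to time-zero and untreated OD. Octuplicate wells, three independent experiments, mean ± SD.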
(In SRB staining, fixed cells bind dye roughly in proportion to their protein.)
Consider `N#Cc1ccc(OCc2cn(CC(=O)Nc3ccc(Cl)c(C(F)(F)F)c3)nn2)cc1`, for which the concentration for 50% growth inhibition (GI50) came to 8.25 µM.

The next series addresses T1, Androgen receptor (Homo sapiens) (UniProt P10275).
T1 sequence (whole entry): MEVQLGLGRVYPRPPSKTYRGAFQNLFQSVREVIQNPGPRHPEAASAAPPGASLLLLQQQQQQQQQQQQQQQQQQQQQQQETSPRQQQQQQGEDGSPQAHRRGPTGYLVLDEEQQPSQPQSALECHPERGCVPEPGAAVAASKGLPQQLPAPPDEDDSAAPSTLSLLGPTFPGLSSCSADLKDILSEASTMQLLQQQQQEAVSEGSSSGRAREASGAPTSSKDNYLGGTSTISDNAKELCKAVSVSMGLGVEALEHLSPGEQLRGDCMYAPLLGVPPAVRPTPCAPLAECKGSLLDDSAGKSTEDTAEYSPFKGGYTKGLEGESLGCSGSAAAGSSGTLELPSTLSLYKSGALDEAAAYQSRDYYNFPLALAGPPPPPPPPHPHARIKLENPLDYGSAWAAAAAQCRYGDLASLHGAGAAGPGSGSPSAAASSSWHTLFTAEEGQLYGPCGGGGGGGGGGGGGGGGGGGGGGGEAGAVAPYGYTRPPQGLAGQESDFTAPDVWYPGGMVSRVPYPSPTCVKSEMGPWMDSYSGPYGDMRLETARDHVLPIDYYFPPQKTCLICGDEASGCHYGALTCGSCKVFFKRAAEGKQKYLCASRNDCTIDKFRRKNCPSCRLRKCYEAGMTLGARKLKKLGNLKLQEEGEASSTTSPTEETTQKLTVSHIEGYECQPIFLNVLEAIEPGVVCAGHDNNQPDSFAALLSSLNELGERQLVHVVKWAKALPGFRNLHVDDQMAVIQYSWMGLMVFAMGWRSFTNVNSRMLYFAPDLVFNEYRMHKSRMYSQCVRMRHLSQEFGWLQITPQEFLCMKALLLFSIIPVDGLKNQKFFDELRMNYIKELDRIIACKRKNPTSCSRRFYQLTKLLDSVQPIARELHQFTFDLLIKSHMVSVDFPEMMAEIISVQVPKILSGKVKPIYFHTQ
Nature of the series: Antagonist activity at androgen receptor in human LNCAP cells assessed as reduction in PSA mRNA expression at 10 uM after 24 hrs by RT-qPCR analysis relative to control. The class given is cell-based.
Conditions: not given
In short, it runs like this:
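LNCaP cells treated 24 h after seeding with 10 μM compound for 24 h at 37 °C. RNA extracted, cDNA made from equal RNA amounts, then SYBR Green RT-qPCR for PSA. Normalised to 18S rRNA, relative levels by comparative Ct method versus untreated cells. Run in triplicate.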
For orientation: Quantitative PCR measures a nucleic acid by following its amplification.
For `N#Cc1ccc(-n2cc(COc3ccc(F)cc3)nn2)cc1C(F)(F)F`, the inhibition is greater than 65%.
Consider `N#Cc1ccc(-n2cc(CSc3ccc(F)cc3)nn2)cc1C(F)(F)F`, for which the inhibition was greater than 65%.
As for `N#Cc1ccc(-n2cc(COc3ccc([N+](=O)[O-])cc3C(F)(F)F)nn2)cc1C(F)(F)F`, the inhibition entry is “inactive”.
On to `N#Cc1ccc(-n2nnc(COc3ccc([N+](=O)[O-])cc3C(F)(F)F)c2I)cc1C(F)(F)F`, for which the inhibition entry is “inactive”.
Take `N#Cc1ccc(-n2cc(-c3cccc(F)c3F)nn2)cc1C(F)(F)F`: the inhibition was 38%.
`N#Cc1ccc(NC(=O)Cn2cc(CSc3ccc(F)cc3)nn2)cc1C(F)(F)F`: the inhibition entry is “inactive”.
As for `N#Cc1ccc(OCc2cn(CC(=O)Nc3ccc(C#N)c(C(F)(F)F)c3)nn2)cc1`, the inhibition was 70%.
Turning to `N#Cc1ccc(-n2cc(COc3cccc(C(F)(F)F)c3)nn2)cc1C(F)(F)F`, the inhibition result is “inactive”.
On to `O=[N+]([O-])c1ccc(OCc2cn(-c3cccc(C(F)(F)F)c3)nn2)c(C(F)(F)F)c1`, for which the inhibition result was “inactive”.
In the case of `N#Cc1ccc(-n2cc(COc3ccc(C(F)(F)F)cc3)nn2)cc1C(F)(F)F`, the inhibition entry is “inactive”.
On the same count and under the same terms, next, `N#Cc1ccc(-n2cc(-c3cccc(Cl)c3F)nn2)cc1C(F)(F)F`: “inactive”; `N#Cc1ccc(OCc2cn(-c3ccc(C#N)c(C(F)(F)F)c3)nn2)cc1`: greater than 65%.
With `N#Cc1ccc(-n2cc(COc3ccc([N+](=O)[O-])cc3)nn2)cc1C(F)(F)F`, the inhibition was greater than 65%.
As for `N#Cc1ccc(OCc2cn(CC(=O)Nc3ccc(Cl)c(C(F)(F)F)c3)nn2)cc1`, the inhibition result was “inactive”.
The same measure, in the same setting: next, `CC(O)c1c(COc2ccc(C#N)cc2)nnn1-c1ccc(C#N)c(C(F)(F)F)c1` (stereo not given): greater than 65%.
For the compound `N#Cc1ccc(NC(=O)Cn2cc(COc3ccc(F)cc3)nn2)cc1C(F)(F)F`, the inhibition result was “inactive”.
On to `N#Cc1ccc(-n2cc(COc3ccc(F)c(C(F)(F)F)c3)nn2)cc1C(F)(F)F`, for which the inhibition result is “inactive”.
In the case of `N#Cc1ccc(-n2cc(COc3cccc(C(F)(F)F)c3F)nn2)cc1C(F)(F)F`, the inhibition entry is “inactive”.
As to `N#Cc1ccc(-n2cc(-c3cccc(C(F)(F)F)c3F)nn2)cc1C(F)(F)F`, the inhibition result is “inactive”.
As to `N#Cc1ccc(-n2cc(COc3ccccc3[N+](=O)[O-])nn2)cc1C(F)(F)F`, the inhibition was greater than 65%.
In the case of `N#Cc1ccc(-n2cc(COc3ccccc3)nn2)cc1C(F)(F)F`, the inhibition is greater than 65%.
With `N#Cc1ccccc1OCc1cn(-c2ccc(C#N)c(C(F)(F)F)c2)nn1`, the inhibition is greater than 65%.

A further series concerns the target T1, Androgen receptor (Homo sapiens). Briefly: Antagonist activity at androgen receptor in human LNCAP cells assessed as cell death after 144 hrs by SRB assay.
Conditions: not given
It counts as cell-based. In short, it runs like this:
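LNCaP cells in RPMI with 10% FBS and 1% glutamine, 5000 cells/well, exposed 24 h after seeding for 144 h to 0.02–20 μM. Read by SRB, OD 490 nm. LC50 is the concentration killing 50% of cells, i.e. treated OD below time-zero OD, per the Monks formula. Octuplicate wells, three independent experiments, mean ± SD.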
Take `N#Cc1ccc(OCc2cn(CC(=O)Nc3ccc(Cl)c(C(F)(F)F)c3)nn2)cc1`: the GI50 is 15.7 µM.

System in the next series: not listed separately
Briefly: Antagonist activity at androgen receptor V7 mutant in human CW22Rv1 cells assessed as cell growth inhibition after 72 hrs by SRB assay. The class given is cell-based.
Conditions: not given
With `N#Cc1ccc(OCc2cn(CC(=O)Nc3ccc(Cl)c(C(F)(F)F)c3)nn2)cc1`, the IC50 turned out to be 8.14 µM.
Same read-out and setting: the figure for `C[C@](O)(CS(=O)(=O)c1ccc(F)cc1)C(=O)Nc1ccc(C#N)c(C(F)(F)F)c1` [(R)-BICALUTAMIDE] is 31.3 µM; for `CNC(=O)c1ccc(N2C(=S)N(c3ccc(C#N)c(C(F)(F)F)c3)C(=O)C2(C)C)cc1F` [ENZALUTAMIDE] it is 35.8 µM.

For the next series, the system named is Homo sapiens [UNDEFINED MUTATION]. Briefly: Antagonist activity at androgen receptor V7 mutant in human CW22Rv1 cells assessed as cell death after 144 hrs by SRB assay. The class given is cell-based.
Conditions: not given
In short, it runs like this: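 CW22Rv1 (RPMI 1640, 10% FBS, 1% glutamine) plated at 1700 cells/well; 24 h after seeding, drug exposure 0.02–20 μM for 144 h. Sulforhodamine B read at 490 nm. LC50 = concentration killing 50% of cells, i.e. OD treated below OD at time of drug addition (Monks formula). Octuplicate wells, three independent experiments, mean ± SD.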
Take `N#Cc1ccc(OCc2cn(CC(=O)Nc3ccc(Cl)c(C(F)(F)F)c3)nn2)cc1`: the LC50 was 23.1 µM.

System in another series: not listed separately
Nature of the series: Antitumor activity against human CW22Rv1 cells xenografted in nude CD1 mouse assessed as tumor volume inhibition at 50 mg/kg administered through oral gavage dosed qd for 5 days a week measured on day 7. The class given is functional.
Conditions: not given
In short, it runs like this: (§1)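 Male CD-1 nude (nu/nu) mice, 8 weeks old, given 5 × 10^6 CW22Rv1 cells in saline s.c. in the right flank on day 0. Randomized, 5 per group. From day 1, before tumors were palpable, 50 mg/kg by oral gavage at 10 mL/kg in DMSO/Cremophor/PBS (10/5/85), qdx5/wx3w. Vehicle controls. Tumor volume by caliper as a × b²/2. TVI is the maximum value. Body weight loss monitored.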
As for `N#Cc1ccc(OCc2cn(CC(=O)Nc3ccc(Cl)c(C(F)(F)F)c3)nn2)cc1`, the “%max” value worked out at 60%.
For the compound `CNC(=O)c1ccc(N2C(=S)N(c3ccc(C#N)c(C(F)(F)F)c3)C(=O)C2(C)C)cc1F` [ENZALUTAMIDE], the “%max” value is listed as 43%.

Another series relates to Mus musculus. Briefly: Toxicity in nude CD1 mouse xenografted with human CW22Rv1 cells assessed as body weight loss at 50 mg/kg administered through oral gavage dosed qd for 5 days a week for 3 weeks. The conditions noted are these: in vivo. The class given is organism-based. The method in brief:
as §1
As for `N#Cc1ccc(OCc2cn(CC(=O)Nc3ccc(Cl)c(C(F)(F)F)c3)nn2)cc1`, the Activity came out at 0%.
`CNC(=O)c1ccc(N2C(=S)N(c3ccc(C#N)c(C(F)(F)F)c3)C(=O)C2(C)C)cc1F` [ENZALUTAMIDE]: the Activity came out at 0%.

The next series deals with Mus musculus. Nature of the series: Toxicity in nude CD1 mouse xenografted with human CW22Rv1 cells assessed as mortality at 50 mg/kg administered through oral gavage dosed qd for 5 days a week for 3 weeks. The class given is organism-based. The settings on record: in vivo. In short, it runs like this: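 Eight-week-old male CD-1 nude mice, 5 per group, given CW22Rv1 cells (5 × 10^6 in saline) sc in right flank on day 0. From day 1, oral gavage at 50 mg/kg (10 mL/kg) in DMSO/Cremophor/PBS (10/5/85), daily 5 days/week for 3 weeks. Vehicle controls. Toxicity scored as deaths per group, with body weight loss.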
(In general: Xenograft models place foreign cells or tissue in a host animal.)
Consider `N#Cc1ccc(OCc2cn(CC(=O)Nc3ccc(Cl)c(C(F)(F)F)c3)nn2)cc1`, for which the Activity entry is given as “Non-Toxic”.
On the same count and under the same terms, the entry for `CNC(=O)c1ccc(N2C(=S)N(c3ccc(C#N)c(C(F)(F)F)c3)C(=O)C2(C)C)cc1F` [ENZALUTAMIDE] is “Non-Toxic”.

The species named for a further series is Homo sapiens. Nature of the series: Potency index, ratio of (R)-bicalutamide IC50 to compound IC50 for antagonist activity at AR V7 mutant in human CW22Rv1 cells assessed as cell growth inhibition.
Conditions: not given
It counts as cell-based. The method in brief:
(§2)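 CW22Rv1 growth-inhibition assay: cells exposed 24 h after seeding to 0.5–100 μM for 72 h, then counted with a Coulter counter. IC50 is the concentration causing 50% growth inhibition, taken from dose–response curves. Run in triplicate, three independent experiments, mean ± SD. Ratios divide the reference IC50 by the compound IC50.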
Turning to `N#Cc1ccc(OCc2cn(CC(=O)Nc3ccc(Cl)c(C(F)(F)F)c3)nn2)cc1`, the Ratio IC50 came out at 3.8.

The species entered for a further series is Homo sapiens. Briefly: Potency index, ratio of enzalutamide IC50 to compound IC50 for antagonist activity at AR V7 mutant in human CW22Rv1 cells assessed as cell growth inhibition. It counts as cell-based.
Conditions: not given
In short, it runs like this: as §2
In the case of `N#Cc1ccc(OCc2cn(CC(=O)Nc3ccc(Cl)c(C(F)(F)F)c3)nn2)cc1`, the Ratio IC50 is 4.4.

The target in the next series is T1, Androgen receptor (Homo sapiens).
Conditions: not given
Regarding `N#Cc1ccc(-n2cc(COc3ccc(F)cc3)nn2)cc1C(F)(F)F`, the GI50 was 19.2 µM.
Regarding `N#Cc1ccc(-n2cc(CSc3ccc(F)cc3)nn2)cc1C(F)(F)F`, the GI50 turned out to be 16.8 µM.
In turn, `N#Cc1ccc(OCc2cn(CC(=O)Nc3ccc(C#N)c(C(F)(F)F)c3)nn2)cc1` displayed a GI50 of 6.42 µM.
Same read-out and setting: the figure for `N#Cc1ccc(OCc2cn(CC(=O)Nc3ccc(Cl)c(C(F)(F)F)c3)nn2)cc1` is 5.09 µM.

The term GI50 denotes the concentration that inhibits growth by half. A word on the inhibition: it is the percentage by which the read-out fell short of the control. The term IC50 denotes the midpoint of a concentration-inhibition curve. What is called LC50 is the concentration lethal to half of the exposed cells or organisms.

The values above are taken from ChEMBL document CHEMBL4007465, “1,4-Substituted Triazoles as Nonsteroidal Anti-Androgens for Prostate Cancer Treatment” (J Med Chem, 2017).
